# Sampled rows, rich in hits. Any-hit rate of the full collection: about 4.9%.
# Hep lipid drop: inhibitors of hepatocyte lipid droplet formation, primary screen, imaging, high-throughput imaging, BODIPY stain | AML12 mouse hepatocytes, oleate lipid droplets | inhibition, % at 6.5 µM | 240,000 tested, 0.4% active;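 active = lipid droplet intensity inhibited by at least 50%, with more than 500 cells counted; inconclusive = wells with under 300 cells, treated as cytotoxic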
#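 Test system: AML12 hepatocytes (mouse); reagent: oleate loading, 100 µM; dosing: one dose, 6.5 µM compound; incubation: overnight exposure; signal: fluorescence imaging, 20x objective, two fields per well; read-out basis: % inhibition of corrected integrated BODIPY droplet signal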
# CHT inh: inhibitors of human choline transporter CHT | CHT-expressing cells, membrane potential dye, choline response; active compounds read low | B-score at 10 µM | 310,000 tested, 0.86% active | AID 488975, 2010;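 active = B-score over 3 SD under the library average, and starting fluorescence ratio not unusually high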;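 also: choline stimulus applied at its EC90 after an EC20 pre-addition; B-score computed on integrated fluorescence ratio after choline addition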
# Target sequence (Q9GZV3 whole entry, looked up): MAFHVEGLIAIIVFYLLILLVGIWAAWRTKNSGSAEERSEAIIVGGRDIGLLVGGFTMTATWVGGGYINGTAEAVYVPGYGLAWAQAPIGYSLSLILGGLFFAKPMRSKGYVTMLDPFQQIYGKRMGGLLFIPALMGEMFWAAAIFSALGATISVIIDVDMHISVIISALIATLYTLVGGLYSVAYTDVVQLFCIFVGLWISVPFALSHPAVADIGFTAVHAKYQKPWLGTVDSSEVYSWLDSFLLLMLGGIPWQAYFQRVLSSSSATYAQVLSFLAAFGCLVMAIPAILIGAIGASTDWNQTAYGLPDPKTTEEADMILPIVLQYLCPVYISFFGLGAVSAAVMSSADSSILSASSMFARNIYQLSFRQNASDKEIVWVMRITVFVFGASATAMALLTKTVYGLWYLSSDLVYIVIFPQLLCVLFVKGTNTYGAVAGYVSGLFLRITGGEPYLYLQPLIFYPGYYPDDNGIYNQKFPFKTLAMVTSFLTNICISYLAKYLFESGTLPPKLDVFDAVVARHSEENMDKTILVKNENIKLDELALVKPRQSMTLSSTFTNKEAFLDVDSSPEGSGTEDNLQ
# HSF1 inhib: HSF1 inhibitors in luciferase reporter cells, primary screen, cell-based, NIH3T3, luminescence | NIH3T3-HGL HSE-luciferase, MG132-induced, luminescence 8 h; active compounds read low | activity change, negative = inhibition, % at 7.5 µM (by protocol) | 300,000 tested, 0.77% active;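 active = more than half of replicate wells show activity change below -50%, luminescence cut by over half; inconclusive = some wells, but at most half, below -50%; inactive = no replicate well below -50%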;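 also: luciferase reports HSF-1 transcriptional activity via heat shock element; 0% = median of DMSO wells and -100% = zero luminescence signal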
# HSF-1 act: HSF-1 activators, primary screen, NIH3T3-HGL cells, MG132 stress, luminescence, single point | NIH3T3-HGL HSF-1 luciferase reporter, 8 h; 100% = twice DMSO control signal | activation, % at 9 µM | 300,000 tested, 1.7% active;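 active = mean replicate activation of at least 50% with a set share of replicates each reaching 50%; inconclusive = only one of those two conditions met; inactive = mean below 50% and too few replicates reaching it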;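 also: 0% = median of the neutral control wells and 100% = twice that signal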
# PHOSPHO1 block: PubChem AID 1565 | inhibition, % at 13.3 µM | 290,000 tested, 1.1% active | Phosphoethanolamine/phosphocholine phosphatase (Homo sapiens), Q8TCT1 | recombinant PHOSPHO1, absorbance phosphatase assay; in the data active = inhibition above about 60%
# CHT allo act: CHT positive allosteric modulators, primary screen, cell-based, membrane potential dye, choline EC20 | AID 488977, 2010 | B-score at 10 µM | 310,000 tested, 0.49% active | High affinity choline transporter 1 (Homo sapiens), Q9GZV3 | CHT-expressing cells; active compounds read high; LV-AA mutant CHT in HEK293 cells;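 active = initial fluorescence not abnormally high and integrated response B-score, plate-corrected, over 3 SD above library mean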
# Starred values were filed as active, the others as inactive; i = inactive; ? = inconclusive; / = no result given.
SMILES,Hep lipid drop,CHT inh,HSF1 inhib,HSF-1 act,PHOSPHO1 block,CHT allo act
CC1(C(=O)NC(=S)NNC(=O)c2ccncc2)CCCCC1,-1.7,i,-19.4,-22.7,-8.6,i
Cc1cccc(N2C(=O)CC(NNc3nc4ccccc4s3)C2=O)c1 (stereo not given),-9.2,i,48.9,108.8*,2.5,i
COc1ccc2o/c(=N/NC(=S)Nc3ccccc3)c(C(N)=O)cc2c1,10.4,/,5.9,22.9,0.8,/
CC(=O)c1c(COC(=O)c2cccnc2)nc2ccccc2[n+]1[O-],/,i,-8.4,-13.7,88.5*,i
CCOC(=O)c1c(C)noc1-c1ccc(Br)o1,3.3,i,-3.6,14.9,42.1,i
Clc1ccc2nc(CSc3nc4ccccc4o3)cn2c1,-0.7,i,74.6,100.5*,24.2,i
Cc1ccc(N=C2NC(=O)/C(=C/c3cccn3C)S2)cc1C,1.6,i,29.5,54.1*,-10.4,i
COc1ccc(NCc2nnc(SCC(=O)Nc3cccc(C)c3)o2)cc1,/,i,-54.2*,-60.8,36.6,i
O=c1[nH]c(C2CCN(S(=O)(=O)c3ccccc3C(F)(F)F)CC2)nc2c1nnn2Cc1cccc(F)c1,-2.1,i,2.7,15.9,44.9,i
CCn1c(SCC(=O)N2CCN(c3ccc(Cl)cc3)CC2)nc2ccccc2c1=O,8.8,i,6.3,6.3,65.8*,i
CCn1c(CC(=O)Nc2ccc(C)cc2)nnc1SCC(=O)N1CCOCC1,1.0,i,-5.5,14.3,62.8*,i
O=C(COc1ccccc1)Nc1nnc(S(=O)(=O)N2CCCCC2)s1,-31.3,i,0.2,8.9,43.5,i
CCc1ccc(NC(=S)Nc2ccc(S(=O)(=O)Nc3ncccn3)cc2)cc1,18.8,i,-55.6*,-50.6,34.2,i
CCNC(=S)NNC(=O)c1ccc(OC(F)F)cc1,-5.6,i,2.0,13.8,73.3*,i
CCOc1cc(/C=C2\C(=O)N(Cc3ccc(C)cc3)C(C)=C2C(=O)OC)ccc1O,/,i,53.2,77.0*,-3.7,i
O=C(CN1CCN(S(=O)(=O)c2ccc(F)cc2)CC1)NCc1cccs1,/,i,1.9,4.4,/,i
Cc1ccc2nc(-c3ccc4c(c3)OCCO4)cn2c1,7.6,i,-5.9,-1.8,7.4,i
CCOc1ccc(CNn2cnnc2)cc1,0.7,i,-0.3,4.2,20.1,i
CC1CC(C)CN(C(=O)c2cn(C)c3ccc(S(=O)(=O)N(C)C)cc3c2=O)C1 (stereo not given),/,i,-1.1,-5.9,-4.5,i
CC1CCN(C(=O)Cn2cnc3c2c(=O)n(C)c(=O)n3C)c2ccccc2S1 (stereo not given),5.1,i,3.0,22.5,23.0,i
CCOc1ccc(C(=S)NC2CCCCC2)cc1OCC,2.7,i,-2.0,-8.6,/,i
COCC(C)n1c(C)cc(C(=O)COC(=O)c2n[nH]c3ccccc23)c1C (stereo not given),-15.1,i,-53.2*,-59.1,18.0,i
Nc1c(/C=C2/C=CC(=O)C(O)=C2)c(=O)nc2sc(CC(=O)N3CCCCC3)nn12,1.5,i,-9.5,8.7,-1.9,i
Cc1cc(O)c(C2=Nc3ccccc3SC(c3ccc(Cl)cc3)C2)c(=O)o1 (stereo not given),-30.2,i,-54.2*,-62.9,3.2,i
Nc1nc(N)c(C=Nc2ccc(Br)cc2)c(Nc2ccc(Br)cc2)n1,-8.6,i,37.9,67.0*,51.9,i
SMILES,Hep lipid drop,CHT inh,HSF1 inhib,HSF-1 act,PHOSPHO1 block,CHT allo act
CCOc1ccc(/C=C/C(=O)c2ccccc2)cc1OC,-4.1,i,32.3,62.9*,-4.9,i
N#Cc1ccc(-c2csc(NC3=NCCCCC3)n2)cc1,-17.6,/,20.0,27.3,9.8,/
Cc1ccc(S(=O)(=O)/N=C(\c2ccccc2)N(C)S(=O)(=O)c2ccccc2)cc1,-31.1,i,2.1,14.6,1.9,i
COc1ccc(C2CC(c3ccc(Cl)cc3Cl)Nc3nc(N)nn32)cc1 (stereo not given),-1.7,i,-5.2,-11.1,70.5*,i
S=c1[nH]nc(-c2ccncc2)n1Cc1ccccc1,/,i,-6.5,9.8,87.7*,i
CSc1nc(C)c(CCOC(=O)c2cccc(Cl)c2)c(=O)[nH]1,/,i,17.6,16.3,7.1,i
COc1ccccc1NC(=S)N=Nc1c(O)[nH]c2ccc(Br)cc12,-3.5,i,78.0,85.7*,16.2,i
COc1ccc(C(=O)Cc2cc3ccccc3oc2=O)cc1,-0.8,i,47.8,56.2*,42.2,i
CC(C)Oc1ccc(C(CCNCc2ccc(O)cc2)c2ccccc2)cc1 (stereo not given),-5.1,i,-0.5,-3.3,23.3,i
CCn1c(/C=C/N(C(C)=O)c2ccccc2)[n+](CCCS(=O)(=O)[O-])c2cc(Cl)c(Cl)cc21,-17.0,i,3.4,2.5,-5.7,i
COc1cccc(-c2csc(N3CCN(C(=O)Nc4ccc(Cl)cc4)CC3)n2)c1,-6.8,i,13.0,18.4,64.2*,i
N=C1C(c2nc3ccccc3s2)=C(O)CN1NC(=O)c1ccco1,-0.8,i,6.6,-8.0,-5.9,i
COC(=O)C1=C(C)N(Cc2ccc(OC)cc2)C(=O)C1,-2.7,i,2.0,-1.1,1.8,i
CN(C(=O)CCNC(=O)Cn1cnc2ccccc2c1=O)c1ccccc1F,5.2,i,-89.5*,-91.1,27.9,i
O=C(COc1ccc(Br)cc1Cl)NC(=S)Nc1ccccn1,-1.9,i,-39.9,-48.8,26.3,i
Cc1ccccc1CN1CCN(C(=O)CC(C)C)CC1,-1.1,i,-85.9*,-88.4,8.5,i
Nc1cc(=O)[nH]n1C1CCN(c2ccccc2)CC1,1.8,i,-0.8,16.2,20.0,i
O=C(NN=C(c1ccccc1)c1ccccn1)c1ccccc1,/,/,18.8,18.8,/,/
C=CCN1c2ccccc2[C@]23C[C@@H](C(=O)OC)N(C(=O)c4ccc(Br)cc4)C2=NC(C(=O)OC)=C(C(=O)OC)[C@H]13,-3.0,i,-69.3*,-74.6,8.9,i
O=C(c1ccco1)N1CCN(c2cc(=O)n(-c3ccc(Cl)cc3)c(=O)[nH]2)CC1,-5.4,i,-2.9,8.1,26.2,i
O=C(/C=C/c1cccc(O)c1)c1ccc(N2CCOCC2)cc1,-0.9,i,61.2,74.0*,27.7,i
